# Test results from the RNAGym collection of RNA variant scans (doi:10.1038/nmeth.2970).
# B1: NELF-E aptamer (parent)
# chain: CCCAACGACUGCCGAGCGAGAUUACGCUUGAGCGCCCCACUGAGGAUGCCCACGGGCGAUUGGGGCACGG
# Variants of: B1
# Assay: HiTS-RAP
# Conditions: with NELF-E (Drosophila)
# How it was run: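 Kd came from weighted Hill fits to the first binding curve, with intensities normalised to sequencing intensity and averaged per sequence, keeping only fits whose variance was below 1,000,000. That curve was imaged on an Illumina GAIIx flowcell, where sequenced aptamer DNA templates with a T7 promoter and ter site had been transcribed in situ by T7 RNA polymerase and halted by GST-Tus (30 minutes, 37°C). Before each image, clusters equilibrated for 30 minutes at room temperature with NELF-E-mOrange at 0.064 to 1000 nM in HEPES binding buffer.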
row,Variant,Kd [nM]
1,CCCAACGUCUGCCGAGCGAGAUUACGCUUGAGCGCCCCACUAAGGAUGCCCACGGGCGAUUGGGGCACGG [A8U G42A],71.2
2,CCCAACGACUGCCGAGCGAGAGUACUCUUGAGCGCCCCACUGAGGAUGCCCACGGGCGAUUGGGGCACGG [U22G G26U],4.84
3,CCCUACGACUGCCGAGCGAGAUUACGCUUGAGCGCCCCACUGAGGAUGCCCACGGGCGGUUGGGGCACGG [A4U A59G],70.4
4,CCCAACGACUGCCGAGCGAGAUGACGCUUGAGCGCCCCACUGAGGAUGCCCACGGGCGAUUGGAGCACGG [U23G G64A],6.56
5,CCCCACGACUGCCGAGCGAGAUUACGCUUGAGCGCCCCACUGAGGAUGCCCACGGGCGAUUGGGGCACGG [A4C],6.33
6,CCCAAGGACUGCCGAGCGAGAUUACUCUUGAGCGCCCCACUGAGGAUGCCCACGGGCGAUUGGGGCACGG [C6G G26U],5.54
7,CCCAACGACUGCCGAGCGAGGUUGCGCUUGAGCGCCCCACUGAGGAUGCCCACGGGCGAUUGGGGCACGG [A21G A24G],6.42
8,CCCAACGACUGCGGAGCGAGAUUACGCUUGAGCGCCCCACCGAGGAUGCCCACGGGCGAUUGGGGCACGG [C13G U41C],64.2
9,CCCAACGACUGCCGAGGGAGAUUACGCUUGAGCGCUCCACUGAGGAUGCCCACGGGCGAUUGGGGCACGG [C17G C36U],9.05
10,CCCAACGACUGCCGAGCGAGAUUACGCUUGAGCGCCCCACUGUGGAUGCCCACGGGCGAUUGGGGCUCGG [A43U A67U],37.1
11,CCCAUCGACUGCCGAGCGUGAUUACGCUUGAGCGCCCCACUGAGGAUGCCCACGGGCGAUUGGGGCACGG [A5U A19U],6
12,CCCAACGACUGCCGAGCGAGAGGACGCUUGAGCGCCCCACUGAGGAUGCCCACGGGCGAUUGGGGCACGG [U22G U23G],6.17
13,CCCUACGACUGCCGAGCGAUAUUACGCUUGAGCGCCCCACUGAGGAUGCCCACGGGCGAUUGGGGCACGG [A4U G20U],6.62
14,CCCAACGACUGCCGAGCGAGAUUACGCUGGAGCGCCCCACUGAGGAUGCCCGCGGGCGAUUGGGGCACGG [U29G A52G],4.39
15,CCCAACGACGGCCCAGCGAGAUUACGCUUGAGCGCCCCACUGAGGAUGCCCACGGGCGAUUGGGGCACGG [U10G G14C],6.25
16,CCCAACGACUGCCGAGCGAGAUUACGCUAGAGCGCCCCACUGAGGAUGCCCACGGGCGAUUGGGGCACGG [U29A],4.54
17,CCCAACUACUGCCGAGCGAGAUUACGGUUGAGCGCCCCACUGAGGAUGCCCACGGGCGAUUGGGGCACGG [G7U C27G],5.97
18,CCCAACGACUGCGGAUCGAGAUUACGCUUGAGCGCCCCACUGAGGAUGCCCACGGGCGAUUGGGGCACGG [C13G G16U],6.25
19,CCCCACGACUGCCUAGCGAGAUUACGCUUGAGCGCCCCACUGAGGAUGCCCACGGGCGAUUGGGGCACGG [A4C G14U],7.54
20,CCCAACGACUGCCGAGCGGGAUUACGCUUGAGCACCCCACUGAGGAUGCCCACGGGCGAUUGGGGCACGG [A19G G34A],6.47
21,CCCAACGACGGCCGAGCGAGAUUACGCUUGAGUGCCCCACUGAGGAUGCCCACGGGCGAUUGGGGCACGG [U10G C33U],5.07
22,CCCAACGGCUGCCGAGCGAGAUUACGCUUGAGCGCCUCACUGAGGAUGCCCACGGGCGAUUGGGGCACGG [A8G C37U],10.1
23,CCCAACGACUUCCGAUCGAGAUUACGCUUGAGCGCCCCACUGAGGAUGCCCACGGGCGAUUGGGGCACGG [G11U G16U],6.7
24,CCCAACGACUGCCGAGCGAGAUUACGCUUGAGCGCCCCACGGAGGAUGCCCACGGGCGAUUGGGGUACGG [U41G C66U],4.15
25,CCCGACGACUGCCGAGCGAGAUUACGCUUGAGCGCCCCACUGAGGAUGCUCACGGGCGAUUGGGGCACGG [A4G C50U],14.2
26,CCCAACGACUGCCGAGCGAGAUUACGCUUGAGCGCCCCACUGAGGUUGCCCACGGGCGGUUGGGGCACGG [A46U A59G],60.5

row,Variant,Kd [nM]
1,CCCAACGACGGCCGAGCGAGAUUACGCUUGAGCGCCCCACGGAGGAUGCCCACGGGCGAUUGGGGCACGG [U10G U41G],5.17
2,CCCAACGACUGCCGAGCGAGAUUACGCUUGAGCGCCCCACUGAGGAUGCCCACGGGCGAUUAGGGCACGG [G62A],16.9
3,CCCAACGACUACCGAGCGAGAUUGCGCUUGAGCGCCCCACUGAGGAUGCCCACGGGCGAUUGGGGCACGG [G11A A24G],5.78
4,CCCAACGACUGCCGAGUGAGAGUACGCUUGAGCGCCCCACUGAGGAUGCCCACGGGCGAUUGGGGCACGG [C17U U22G],4.67
5,CCCAACUACUGCCGAGCGAGAUUACGCUUGAGCGCCCCACUGAGGAUACCCACGGGCGAUUGGGGCACGG [G7U G48A],12
6,CCCAACGACUGCCUAGCGAGACUACGCUUGAGCGCCCCACUGAGGAUGCCCACGGGCGAUUGGGGCACGG [G14U U22C],5.6
7,CCCAACGACUGCCGAGCGAGAUUACGCUGGAGCGCCCCACUGAGGAUGCCCACGGGCUAUUGGGGCACGG [U29G G58U],8.12
8,CCCAACUACUGCCGAGCGAGAUUACGCUAGAGCGCCCCACUGAGGAUGCCCACGGGCGAUUGGGGCACGG [G7U U29A],5.71
9,CCCAACGACUGCCGAGCGAGGUUACGCUUGAGCGCCCCACUGAGGAUGCCCACGGGCGUUUGGGGCACGG [A21G A59U],73
10,CCCAACGACUGCCGAGCGAGAUUGCGCUUGAGCGCCCCACUGAGGAUGCCCACGGGCGAUUGGGUCACGG [A24G G65U],6
11,CCCAACGACUGCCGAGCGAGAUUACGCUUGAGCGCCCCACAGAGGAUGCCCACGGGCGAUUGGGGCUCGG [U41A A67U],59.4
12,CCCGACGACUGCCGAGCGAGAUUACGCCUGAGCGCCCCACUGAGGAUGCCCACGGGCGAUUGGGGCACGG [A4G U28C],9.05
13,CCCAACGACUGCGGAGCGAGAUUACGCUUGAGCGCCCCACUGAGGAAGCCCACGGGCGAUUGGGGCACGG [C13G U47A],11.8
14,CCCAAUGACUGUCGAGCGAGAUUACGCUUGAGCGCCCCACUGAGGAUGCCCACGGGCGAUUGGGGCACGG [C6U C12U],6.16
15,CCCAGCGACUGCCGAGCGAGAUUACGUUUGAGCGCCCCACUGAGGAUGCCCACGGGCGAUUGGGGCACGG [A5G C27U],5.87
16,CCCAAGGACUGCCGGGCGAGAUUACGCUUGAGCGCCCCACUGAGGAUGCCCACGGGCGAUUGGGGCACGG [C6G A15G],5.46
17,CCCAACGACUGCCGAGCGAGAUUACGCUUGAGCGCCCCACUGUGGAUGCCCACGGGCGAUUGGGGCACGG [A43U],67
18,CCCAACUACUGCCGAGCGAAAUUACGCUUGAGCGCCCCACUGAGGAUGCCCACGGGCGAUUGGGGCACGG [G7U G20A],7.33
19,CCCAACGACGGCCGAGCGAGAUGACGCUUGAGCGCCCCACUGAGGAUGCCCACGGGCGAUUGGGGCACGG [U10G U23G],5.1
20,CCCAACGACUGGCGAGCGAGAUUACGCUUGAGCGCCCCACUGAGGAUGCCCAUGGGCGAUUGGGGCACGG [C12G C53U],5.74
21,CCCAACGACUGCCGAGCGAGAGUACGCUUGAGGGCCCCACUGAGGAUGCCCACGGGCGAUUGGGGCACGG [U22G C33G],6.1
22,CCCGACGACUACCGAGCGAGAUUACGCUUGAGCGCCCCACUGAGGAUGCCCACGGGCGAUUGGGGCACGG [A4G G11A],6.4
23,CCCGACGACUGCCGAACGAGAUUACGCUUGAGCGCCCCACUGAGGAUGCCCACGGGCGAUUGGGGCACGG [A4G G16A],6.14
24,CCCAACGACUGGCGAGCGAGAUUACGCUUGAGCGCCCCUCUGAGGAUGCCCACGGGCGAUUGGGGCACGG [C12G A39U],25
25,CCCAACGACUGCCGAGGGAGACUACGCUUGAGCGCCCCACUGAGGAUGCCCACGGGCGAUUGGGGCACGG [C17G U22C],5.02
26,CCCAAGGACUGCCGAGCGAGAUUACGCUUGAGCGCCCCACUGAUGAUGCCCACGGGCGAUUGGGGCACGG [C6G G44U],8.75

row,Variant,Kd [nM]
1,CCCAACGAGUGCCGAGCGAGAUUACACUUGAGCGCCCCACUGAGGAUGCCCACGGGCGAUUGGGGCACGG [C9G G26A],5.39
2,CCCAACGACUGCCGAGCGAGAUUACGCUGGAGCGCCCCACUGAGGAUGCCCACGGGCGAUUGGGACACGG [U29G G65A],4.59
3,CCCAACGGCUGCCGAGCGAGAUUACGCUUGAGCGCCCCACUGAGGAUGCCCACGGGCGAUUGGGUCACGG [A8G G65U],8.03
4,CCCAACGACUGCCGAGUGAGAUUACGCUGGAGCGCCCCACUGAGGAUGCCCACGGGCGAUUGGGGCACGG [C17U U29G],5.35
5,CCCAACGACUGCCGAGCGAGUUUAGGCUUGAGCGCCCCACUGAGGAUGCCCACGGGCGAUUGGGGCACGG [A21U C25G],6.57
6,CCCGACGACUGCCGAGCGAGAUUACGCUUGAGCGCCCCAGUGAGGAUGCCCACGGGCGAUUGGGGCACGG [A4G C40G],6.29
7,CCCAACGACUGCCGAGCGAGAUGACGCUUGAGCGCCCCACUGAGGAUGCCCAAGGGCGAUUGGGGCACGG [U23G C53A],6.72
8,CCCAUUGACUGCCGAGCGAGAUUACGCUUGAGCGCCCCACUGAGGAUGCCCACGGGCGAUUGGGGCACGG [A5U C6U],4.75
9,CCCAACGACUGGCGUGCGAGAUUACGCUUGAGCGCCCCACUGAGGAUGCCCACGGGCGAUUGGGGCACGG [C12G A15U],6.36
10,CCCAGCGACUGCCGAGCGAGAUUACGCUUGAGCGCCCCGCUGAGGAUGCCCACGGGCGAUUGGGGCACGG [A5G A39G],13.2
11,CCCAACGACUACCGAGCGAGAGUACGCUUGAGCGCCCCACUGAGGAUGCCCACGGGCGAUUGGGGCACGG [G11A U22G],6.03
12,CCCAACGACUGCCGAGCGAGAUGACGCUUGAGCGCCCCACUGAGGAUGCCCACGGGCGAUUGGGACACGG [U23G G65A],4.87
13,CCCAUCGACUGGCGAGCGAGAUUACGCUUGAGCGCCCCACUGAGGAUGCCCACGGGCGAUUGGGGCACGG [A5U C12G],6.84
14,CCCUACGACUGCCGAGCGAGAUUACGCUUGAGCGCCCCACCGAGGAUGCCCACGGGCGAUUGGGGCACGG [A4U U41C],66
15,CCCAAGGACUGCCGAGCGAGAUUACGCUUGAGCGCCCCUCUGAGGAUGCCCACGGGCGAUUGGGGCACGG [C6G A39U],28.8
16,CCCGACGACUGCCGAGCGAGAUUACGCUUGAGCGCCCCACUGAGGAUGCCCAAGGGCGAUUGGGGCACGG [A4G C53A],6.64
17,CCCGACGACUGCCGAGCGAGAUUACGCUUGCGCGCCCCACUGAGGAUGCCCACGGGCGAUUGGGGCACGG [A4G A31C],4.18
18,CCCUACGACCGCCGAGCGAGAUUACGCUUGAGCGCCCCACUGAGGAUGCCCACGGGCGAUUGGGGCACGG [A4U U10C],6.91
19,CCCAACGACUGCGGUGCGAGAUUACGCUUGAGCGCCCCACUGAGGAUGCCCACGGGCGAUUGGGGCACGG [C13G A15U],6.13
20,CCCAACGACUGCCGAGCGAGAUUACGCUUGAGCGCCCCACUGAGGAUGCCCACUGUCGAUUGGGGCACGG [G54U G56U],5.48
21,CCCAACGACUGCCGAGCGAGAGUACGCUUGAGCGCCCCACUGAGGAUUCCCACGGGCGAUUGGGGCACGG [U22G G48U],9.66
22,CCCAACGACUGCCGAGGGAGAUUACGCUGGAGCGCCCCACUGAGGAUGCCCACGGGCGAUUGGGGCACGG [C17G U29G],4.86
23,CCCAACUACUGCCGAGCGAGAUUACGCUUGAGCGCCCCACUGAGGAUGCCCACGGGCGAUUGGAGCACGG [G7U G64A],8.36
24,CCCAACGACAGCCUAGCGAGAUUACGCUUGAGCGCCCCACUGAGGAUGCCCACGGGCGAUUGGGGCACGG [U10A G14U],6.38
25,CCCAGCGACUGCCGAGCGAGAUUACGCUUGAGCGCCCCACAGAGGAUGCCCACGGGCGAUUGGGGCACGG [A5G U41A],25
